ChEMBL document CHEMBL1122752, “Nucleosides. 129. Synthesis of antiviral nucleosides: 5-alkenyl-1-(2-deoxy-2-fluoro-beta-D-arabinofuranosyl)uracils” (J Med Chem, 1984)

What was measured:
Vero [1] = test: In vitro antiviral activity was determined by plaque-reduction assay in HSV-1(strain 2931) infected Vero cell monolayers; format: functional; conditions: Chlorocebus sabaeus, read-out: ED50 (the source's name)
In short: (§1)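 Vero cell monolayers infected with about 20–30 pfu per well (HSV-1 strain 2931 or HSV-2 strain G), 2 h incubation, then overlaid with maintenance medium containing various drug concentrations. Plaques counted after 2 days of development. ED50 (50% plaque reduction) calculated by linear regression. Values are the mean of three separate experiments run in parallel.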

Vero [2] = test: In vitro antiviral activity was determined by plaque-reduction assay in HSV-2 (strain G) infected Vero cell monolayers; format: functional; conditions: Chlorocebus sabaeus, read-out: ED50 (the source's name); in short: as §1
[3] = Cytotoxicity expressed as ID50 which is the concentration required for 50% growth inhibition of normal human lymphocytes.; conditions: read-out: ID50 (the source's name)
In short: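 Normal human lymphoblasts stimulated with PHA; drug concentration causing 50% inhibition of replication (ID50) determined; values are means of three separate experiments run in parallel.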

CCc1cn([C@H]2O[C@@H](CO)[C@H](O)[C@@H]2F)c(=O)[nH]c1=O
EC50 (Vero [1]): 240 nM | EC50 (Vero [2]): 650 nM | GI50 [3]: > 100000 nM

Nc1nc(=O)n([C@@H]2O[C@H](CO)[C@@H](O)[C@H]2F)cc1I
EC50 (Vero [1]): 24 nM | EC50 (Vero [2]): 14 nM | GI50 [3]: 8600 nM

O=c1[nH]c(=O)n([C@@H]2O[C@H](CO)[C@@H](O)[C@@H]2F)cc1/C=C/I
EC50 (Vero [1]): 1100 nM | EC50 (Vero [2]): 17300 nM | GI50 [3]: > 100000 nM

O=c1[nH]c(=O)n([C@H]2C[C@H](O)[C@@H](CO)O2)cc1/C=C/Br [BRIVUDINE]
EC50 (Vero [1]): 70 nM | EC50 (Vero [2]): 13000 nM

O=c1[nH]c(=O)n([C@H]2O[C@@H](CO)[C@H](O)[C@@H]2F)cc1/C=C/Br
EC50 (Vero [1]): 400 nM | EC50 (Vero [2]): 13900 nM | GI50 [3]: > 100000 nM

C=Cc1cn([C@@H]2O[C@H](CO)[C@@H](O)[C@H]2F)c(=O)[nH]c1=O
EC50 (Vero [1]): 160 nM | EC50 (Vero [2]): 690 nM | GI50 [3]: > 100000 nM

O=c1[nH]c(=O)n([C@@H]2O[C@H](CO)[C@@H](O)[C@@H]2F)cc1/C=C/Cl
EC50 (Vero [1]): 540 nM | EC50 (Vero [2]): 6900 nM | GI50 [3]: > 100000 nM
